# Source: PubChem BioAssay (The Scripps Research Institute Molecular Screening Center)
# PLCg1 inh: PLC-gamma1 enzyme inhibitors, primary screen, biochemical, fluorescence, purified enzyme; inhibition, % at 12.2 µM; fluorogenic substrate; hit rate 0.84% among 370,000; in the data active means inhibition above about 9.5%
# Tn6 DDE FP: inhibitors of Tn6 peptide binding to fibrin DD(E), primary screen, biochemical, fluorescence polarization, human fibrin, Tn6 probe; Fibrinogen beta chain (Homo sapiens), P02675; Fibrin DD(E) TRITC-Tn6 fluorescence polarization displacement; inhibition, % at 8.3 µM; hit rate 0.21% among 370,000; AID 720509, 2013;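 active means inhibition above a per-campaign cutoff: mean of compounds within control limits plus 3 SD, cut at about 15% in these data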
# ADAM17 inh: ADAM17 inhibitors, primary screen, biochemical, QFRET. Disintegrin and metalloproteinase domain-containing protein 17 (Homo sapiens), P78536. inhibition, % at 6.95 µM. recombinant ADAM17, EDANS/DABCYL FRET peptide cleavage. hit rate 0.83% among 370,000. AID 720648, 2013;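 active means inhibition above the mean of compounds lying between control limits plus 3 SD, set per campaign, cut at about 8.5% in these data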
# ADAM10 inh: human ADAM10 inhibitors, primary screen, biochemical, QFRET, HTS. Disintegrin and metalloproteinase domain-containing protein 10 (Homo sapiens), O14672. hit rate 0.62% among 370,000. recombinant ADAM10, EDANS/DABCYL FRET peptide cleavage, 3 h. inhibition, % at 7 µM;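 active means inhibition above a per-campaign cutoff equal to the mean of compounds falling between control-based bounds plus 3 SD, cut at about 20% in these data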
# PLC-beta3 inh: human PLC-beta3 inhibitors, primary screen, biochemical, fluorescence | 1-phosphatidylinositol 4,5-bisphosphate phosphodiesterase beta-3 (Homo sapiens), Q01970 | Purified PLC-beta3, fluorogenic substrate | hit rate 0.18% among 370,000 | inhibition, % at 12.2 µM; in the data active means inhibition above about 11%
# DDE Tn7 FP inh: inhibitors of Tn7 peptide binding to fibrin DD(E), primary screen, biochemical, fluorescence polarization, human fibrin, Tn7 probe; FP displacement of FITC-Tn7 peptide from fibrin DD(E); 0% = median of compound wells per plate; Fibrinogen beta chain (Homo sapiens), P02675; hit rate 0.13% among 370,000; AID 720508, 2013; inhibition, % at 8.3 µM;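 active means inhibition above the mean of compounds falling within the control limits plus 3 SD of them, cut at about 14% in these data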
#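 System: human fibrin DD(E); quantity: Fibrin-DD(E) at 2 µM final; also added: fluorescent Tn7 probe at 0.1 µM; compound dosing: single nominal test concentration of 8.3 µM per compound; schedule: 10 min preincubation, 3 h with tracer, room temperature; detection: fluorescence polarization of the labelled Tn7 tracer; repeats: one replicate per compound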
# Numbers stand for hits; i = inactive. Most compounds without a hit are left out; they make up all but 2.3% or so of the library.
SMILES,PLCg1 inh,Tn6 DDE FP,ADAM17 inh,ADAM10 inh,PLC-beta3 inh,DDE Tn7 FP inh
COC(=S)Nc1cccc(C(F)(F)F)c1,i,i,i,i,i,i
c1ccc2cc(Cn3ccc4ccc(-c5ccc6cc[nH]c6c5)cc43)ccc2c1,i,i,i,i,i,i
Clc1ccc(CNC2CCN(Cc3ccccc3)CC2)cc1,i,i,i,i,i,i
CC[C@]12c3[nH]c4ccc(Cl)cc4c3CCN1C(=O)[C@@H](CC(=O)NCC13CC4CC(CC(C4)C1)C3)C[C@@H]2C(=O)N1CCN(C(=O)c2ccco2)CC1,i,i,i,35,i,i
Cc1cccc(C(=O)N2CCC(=O)N(C(COCc3ccccc3)Cc3ccccc3)CC2)c1 (centres undefined),15,i,i,i,i,i
CC(=O)Nc1cc(Cl)c(N=Cc2ccc(O)cc2O)cc1Cl,i,17,i,i,i,i
O=S(=O)(NCc1ccc(Cl)cc1)c1ccc(Br)cc1C1CC[C@@H](O)C1 (some centres undefined),i,i,i,i,i,i
C=CC[C@H](CC(=O)NCCO)C(=O)N[C@H](COC(=O)[C@@H](CC=C)CC(=O)OC(C)(C)C)Cc1ccccc1,i,i,i,i,i,i
Cc1ccc(-c2c(NC(=O)c3cccc(C)c3)nc3ncccn23)cc1,i,i,i,i,i,i
COc1ccc(/C=C/C(=O)c2cc(F)ccc2OC(=O)c2ccccc2)cc1OC,i,i,11,i,i,i
CC(C)CC(=O)N1CCN(c2ccc([N+](=O)[O-])c(NCc3ccccc3)c2)CC1,13,i,13,i,i,i
CN(C)c1nc(N(C)C)nc(N(C)C)n1,9.6,i,i,i,i,i
C=Cc1c(C)c2cc3[nH]c(cc4nc(cc5nc(cc1[nH]2)C(C)=C5CCC(=O)O)C(CCC(=O)O)=C4C)c(C)c3C=C,i,31,i,i,i,i
O=C(CCN1C(=O)/C(=C/c2ccco2)SC1=S)Nc1ccc(C(=O)O)c(O)c1,29,i,i,i,i,i
OC(c1ccccc1)C(O)c1ccccc1 (centres undefined),i,i,i,i,11,i
C=CCN1C(C(=O)OC)CN(Cc2cn(Cc3ccc(Cl)cc3)nn2)CCS1(=O)=O (centres undefined),i,i,i,i,i,i
O[C@H](COc1cccc(C(F)(F)F)c1)CN1CCC(C(O)(c2ccccc2)c2ccccc2)CC1,i,i,i,i,i,i
CCN1CCN(C(CNS(=O)(=O)c2ccc(Cl)cc2)c2cccnc2)CC1 (centres undefined),12,i,i,i,i,i
COc1ccc(NC(=O)COc2ccc(CNCCCN3CCOCC3)cc2OC)cc1,10,i,i,i,i,i
CNc1nc(N(C)C)nc(N(C)C)n1,i,i,i,i,i,i
COc1ccc(Cn2ccc3ccc(-c4ccc5ccn(C(=O)c6cccc(OC)c6)c5c4)cc32)cc1,i,i,i,i,i,i
Cc1cccc(CCNC(=O)c2ccc(Sc3ccccc3Cl)c([N+](=O)[O-])c2)c1,i,i,i,i,i,i
COc1ccccc1NC(=O)Nc1nc(C(N)CCc2ccccc2)cs1 (centres undefined),11,i,i,i,i,i
COC(=O)C(C(=O)OC)C1C=CCN(C(C)=O)C1 (centres undefined),29,i,i,i,i,i
CCc1nnc(NC(=O)CCC(=O)N2CCN(Cc3ccc(C)cc3C)CC2)s1,14,i,i,i,i,i
SMILES,PLCg1 inh,Tn6 DDE FP,ADAM17 inh,ADAM10 inh,PLC-beta3 inh,DDE Tn7 FP inh
CCCC1CCC2(CCC(=O)N2CCSc2ccccc2)CC1 (centres undefined),i,i,i,i,i,i
C=CC[C@@H](CC(=O)N(CCO)Cc1ccccc1)C(=O)N[C@@H](COC(=O)[C@H](CC=C)CC(=O)OC(C)(C)C)Cc1c[nH]c2ccccc12,i,i,22,35,i,i
Cc1ccc(S(=O)(=O)N(CCc2ccccc2)CC(=O)N2CCOCC2)cc1,i,i,i,i,i,i
Cc1cccc(N2O[C@H]3C=C[C@@H]2C3)n1,i,i,i,i,i,i
COc1ccc(N=C2S/C(=C\c3ccc(OCC(=O)O)cc3)C(=O)N2CCc2c[nH]c3ccccc23)cc1,i,i,9.2,i,i,i
O=c1c2ccccc2nc(-c2ccccc2)n1O,i,16,i,i,i,i
S=C(NCc1ccco1)Nc1ccc(Br)cn1,i,i,i,i,i,i
Cn1cc(/C=C2\SC(=O)NC2=S)c2ccccc21,i,i,i,i,i,16
C=CCC[C@H](Cc1ccc(F)cc1)C(=O)OC[C@H](Cc1c[nH]c2ccccc12)NC(=O)[C@@H](CC=C)CC(=O)NCCO,12,i,i,26,i,i
O=C(Nc1nc(-c2ccccc2)cs1)C1CCCN(S(=O)(=O)c2cccc([N+](=O)[O-])c2)C1 (centres undefined),i,i,i,i,i,i
COc1ccc(OC)c(CN2C(=O)CSCC2(C)C(=O)NCc2ccccc2)c1 (centres undefined),i,i,i,i,12,i
COc1ccc(N2CSC3=C(C#N)C(c4cccs4)CC(=O)N3C2)cc1 (centres undefined),9.9,i,i,i,i,i
O=C(O)c1ccc([N+](=O)[O-])c(CS(=O)(=O)c2ccccc2)c1,i,i,i,i,i,i
CC(C)(C)OC(=O)N(CCc1ccccc1)Cc1cccc(OCc2cccc(NC(=O)c3ccccc3)c2)c1,9.9,i,i,i,i,i
Oc1ccc(Cl)cc1-c1cc(-c2ccccc2)n[nH]1,i,i,i,23,i,i
O=c1c(Cc2ccc(Cl)cc2)c(O)ccn1Cc1cccc(Cl)c1,i,i,i,i,i,i
O=C(c1cccs1)N1C[C@H](O)[C@@H](n2cc(C3CC3)nn2)C[C@@H]1c1ccccc1,11,i,i,i,i,i
COc1cc(-n2c(C)nc3cc(C(=O)N4CC(C)CC(C)C4)ccc32)cc(OC)c1OC (centres undefined),i,i,i,i,i,i
COC1=CC(=O)c2nc(Cl)ccc2C1=O,10,i,i,i,i,i
CCCCCCCCN1C(=O)[C@@H](CC(=O)N2CCCCC2)C[C@@]2(C(=O)OC)C1=C[C@H](C(C)C)O[C@@H]2C1CC1,i,i,i,i,i,i
Cc1c(C2Nc3ccccc3NC3=C2C(=O)CC(C)(C)C3)cnn1C (centres undefined),i,i,i,i,i,15
